Series [1] concerns W256. Put plainly: Antitumor activity against rat Walker 256 cells intramuscularly allografted in rat assessed as tumor growth inhibition at 0.25 mg/kg, qd administered for 5 days relative to control. It counts as functional. The conditions noted are these: W256, im, 120 h, route intramuscular, read-out: TGI. The procedure, abridged:
(§1)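 Dosed once daily for 5 days. Response is tumor progression in treated (T) versus untreated control (C) animals, expressed as T/C percentage. Host weight change is reported as the average net weight change of the test group minus that of the controls, in grams.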

Series [2] deals with Rattus norvegicus. The series is described as follows: Toxicity in rat allografted with cytoxan-resistant rat Walker 256 cells intramuscularly assessed as change in body weight at 0.5 mg/kg, qd administered for 5 days. It counts as organism-based. On the set-up: dose 0.5 mg/kg, route intramuscular. The note with it: in vivo, im, 120 h. An outline of the steps:
(§2)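 Walker 256 carcinoma solid-tumour system in rats (parent line, or the line resistant to cytoxan). Dosing was one injection per day for 5 days. Toxicity was taken as the average net body-weight change of the treated group minus the average net weight change of the untreated tumour-bearing controls, in grams.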

The subject of series [3] is Rattus norvegicus. Put plainly: Toxicity in rat allografted with rat Walker 256 cells intramuscularly assessed as change in body weight at 0.125 mg/kg, qd administered for 5 days. It counts as organism-based. On the set-up: dose 0.125 mg/kg, route intramuscular. The note with it: in vivo, im, 120 h. An outline of the steps:
as §2

For series [4], the system named is W256. The series is described as follows: Antitumor activity against rat Walker 256 cells intramuscularly allografted in rat assessed as tumor growth inhibition at 0.062 mg/kg, qd administered for 5 days relative to control. It counts as functional. The note with it: W256, im, 120 h, route intramuscular, read-out: TGI. An outline of the steps: as §1
Series [5] deals with W256. The series is described as follows: Antitumor activity against rat Walker 256 cells intramuscularly allografted in rat assessed as tumor growth inhibition at 2 mg/kg, qd administered for 5 days relative to control. The series is classed as functional. The conditions noted are these: W256, im, 120 h, route intramuscular, read-out: TGI. The procedure, abridged: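 Walker 256 carcinoma grown as a solid tumour in rats, with one injection daily for 5 days. Response is given as T/C %, the treated-group measure over the untreated-control tumour measure; a smaller value means more activity. Host toxicity is the mean net weight change of treated minus control animals, in grams.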

The subject of series [6] is W256. Put plainly: Antitumor activity against rat Walker 256 cells intramuscularly allografted in rat assessed as survival rate at 0.062 mg/kg, qd administered for 5 days. The series is classed as functional, organism-based. On the set-up: dose 0.062 mg/kg. The procedure, abridged:
(§3)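 Rats bearing Walker 256 carcinoma as a solid tumor; lines 1-8 use a cytoxan-resistant Walker 256 subline. Dosed once daily for 5 days. Treated (T) and untreated control (C) groups are compared, and the response is given as T/C percentage, reflecting increase in survival time. Host weight change is the average weight change of the test group minus that of the controls, in grams.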

Series [7] deals with W256. Put plainly: Antitumor activity against cytoxan-resistant rat Walker 256 cells intramuscularly allografted in rat assessed as survival rate at 0.12 mg/kg, qd administered for 5 days. It counts as functional, organism-based. On the set-up: dose 0.12 mg/kg. An outline of the steps: as §3
Series [8] concerns W256. The series is described as follows: Antitumor activity against rat Walker 256 cells intramuscularly allografted in rat assessed as tumor growth inhibition at 0.125 mg/kg, qd administered for 5 days relative to control. The series is classed as functional. The note with it: W256, im, 120 h, route intramuscular, read-out: TGI. An outline of the steps: as §1
The test system of series [9] is W256. The series is described as follows: Antitumor activity against cytoxan-resistant rat Walker 256 cells intramuscularly allografted in rat assessed as tumor growth inhibition at 1 mg/kg, qd administered for 5 days relative to control. It counts as functional. The note with it: W256, im, 120 h, route intramuscular, read-out: TGI. The procedure, abridged:
as §1

Series [10] concerns W256. The series is described as follows: Antitumor activity against rat Walker 256 cells intramuscularly allografted in rat assessed as survival rate at 0.25 mg/kg, qd administered for 5 days. The series is classed as functional, organism-based. On the set-up: dose 0.25 mg/kg. The procedure, abridged:
as §3

For series [11], the system named is W256. Put plainly: Antitumor activity against rat Walker 256 cells intramuscularly allografted in rat assessed as tumor growth inhibition at 0.5 mg/kg, qd administered for 5 days relative to control. The note with it: W256, im, 120 h, route intramuscular, read-out: TGI. The series is classed as functional. An outline of the steps: as §1
Series [12] is filed under the species Rattus norvegicus. The series is described as follows: Toxicity in Wistar-Furth rat assessed as decrease in mature spermatocytes measured for 24 hrs. It counts as organism-based. The note with it: in vivo. An outline of the steps: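 Wistar-Furth rats were injected daily for 5 days at the antifertility-study doses of 1 or 5 mg/kg, depending on agent. Testes or ovaries were taken at sacrifice after 1, 3 or 24 h. Cryostat frozen sections were fixed in 95% alcohol for 10 min and stained with acridine orange (DNA green, RNA red). Results were compared with untreated controls.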

Series [13] concerns Rattus norvegicus. Put plainly: Toxicity in rat allografted with rat Walker 256 cells intramuscularly assessed as change in body weight at 0.25 mg/kg, qd administered for 5 days. The conditions noted are these: in vivo, im, 120 h. On the set-up: dose 0.25 mg/kg, route intramuscular. The series is classed as organism-based. The procedure, abridged:
as §2

The subject of series [14] is W256. The series is described as follows: Antitumor activity against cytoxan-resistant rat Walker 256 cells intramuscularly allografted in rat assessed as survival rate at 0.5 mg/kg, qd administered for 5 days. The arrangement: dose 0.5 mg/kg. The series is classed as functional, organism-based. An outline of the steps: as §3
Series [15] has as its system W256. The series is described as follows: Antitumor activity against rat Walker 256 cells intramuscularly allografted in rat assessed as tumor growth inhibition at 0.031 mg/kg, qd administered for 5 days relative to control. The series is classed as functional. The note with it: W256, im, 120 h, route intramuscular, read-out: TGI. The procedure, abridged: as §1
Series [16] deals with Rattus norvegicus. Put plainly: Toxicity in rat allografted with rat Walker 256 cells intramuscularly assessed as change in body weight at 0.062 mg/kg, qd administered for 5 days. The series is classed as organism-based. On the set-up: dose 0.062 mg/kg, route intramuscular. The conditions noted are these: in vivo, im, 120 h. An outline of the steps:
as §2

The subject of series [17] is Rattus norvegicus. The series is described as follows: Toxicity in rat allografted with rat Walker 256 cells intramuscularly assessed as change in body weight at 2 mg/kg, qd administered for 5 days. The series is classed as organism-based. The arrangement: dose 2 mg/kg, route intramuscular. The conditions noted are these: in vivo, im, 120 h. The procedure, abridged:
as §2

In series [18] the test system is W256. The series is described as follows: Antitumor activity against cytoxan-resistant rat Walker 256 cells intramuscularly allografted in rat assessed as survival rate at 0.25 mg/kg, qd administered for 5 days. The series is classed as functional, organism-based. On the set-up: dose 0.25 mg/kg. An outline of the steps: as §3
In series [19] the test system is W256. Put plainly: Antitumor activity against cytoxan-resistant rat Walker 256 cells intramuscularly allografted in rat assessed as tumor growth inhibition at 0.25 mg/kg, qd administered for 5 days relative to control. It counts as functional. The conditions noted are these: W256, im, 120 h, route intramuscular, read-out: TGI. An outline of the steps:
as §1

In series [20] the test system is W256. The series is described as follows: Antitumor activity against rat Walker 256 cells intramuscularly allografted in rat assessed as tumor growth inhibition at 1 mg/kg, qd administered for 5 days relative to control. It counts as functional. The conditions noted are these: W256, im, 120 h, route intramuscular, read-out: TGI. The procedure, abridged:
as §1

The test system of series [21] is Rattus norvegicus. The series is described as follows: Toxicity in rat allografted with cytoxan-resistant rat Walker 256 cells intramuscularly assessed as change in body weight at 2 mg/kg, qd administered for 5 days. It counts as organism-based. The arrangement: dose 2 mg/kg, route intramuscular. The conditions noted are these: in vivo, im, 120 h. An outline of the steps: as §2

Calls of active or inactive are those of the source. No cut-off for these calls is given here.

In the case of `C=CCN(CC=C)P(=O)(N1CC1)N1CC1`, the inhibition in vivo at 0.25 mg/kg with W256 [1] is 0%; in the series on W256 [19] it was 60%. In addition, the Activity was -13 g in the series on Rattus norvegicus [2]; -1 g with Rattus norvegicus [3]; “Non-toxic” in the series filed under Rattus norvegicus [12]; -12 g with Rattus norvegicus [13]; -5 g in the series with Rattus norvegicus [16]; -44 g in the series with Rattus norvegicus [17]. Also, the Activity with Rattus norvegicus [21] is reported as -2 g. The inhibition in vivo at 0.062 mg/kg in the series with W256 [4] was found to be 7%. In addition, in the series on W256 [5], the inhibition in vivo at 2 mg/kg was 0%. The outcome with W256 [6], in the series with W256 [7], in the series with W256 [10], in the series on W256 [14] and in the series with W256 [18] was Active. Moreover, in the series on W256 [8], the inhibition in vivo at 0.125 mg/kg was determined as 1%. The inhibition in vivo at 1 mg/kg in the series with W256 [9] was determined as 40%; in the series with W256 [20] it was 0%. The inhibition in vivo at 0.5 mg/kg in the series on W256 [11] came out at 0%. Moreover, in the series on W256 [15], the inhibition in vivo at 0.031 mg/kg amounted to 24%.

For the origin of these results see ChEMBL document CHEMBL3272018, “Synthesis of aziridinylallylaminophosphine oxides and sulfides as potential adjuvant cancer chemotherapeutic agents” (J Med Chem, 1976).
